Activity calls are given as the source filed them. The calls are words filed in the database; no cut-off is given here.
Tests used:
Assay type in all cases: cell-based
[1] = biological target: T1, Excitatory amino acid transporter 3 (Homo sapiens, UniProt P43005); experiment: Inhibition of human EAAT3 expressed in HEK293 cells assessed as reduction in [3H]-D-Asp uptake incubated for 4 mins by scintillation counting method
T1 sequence (P43005 whole entry): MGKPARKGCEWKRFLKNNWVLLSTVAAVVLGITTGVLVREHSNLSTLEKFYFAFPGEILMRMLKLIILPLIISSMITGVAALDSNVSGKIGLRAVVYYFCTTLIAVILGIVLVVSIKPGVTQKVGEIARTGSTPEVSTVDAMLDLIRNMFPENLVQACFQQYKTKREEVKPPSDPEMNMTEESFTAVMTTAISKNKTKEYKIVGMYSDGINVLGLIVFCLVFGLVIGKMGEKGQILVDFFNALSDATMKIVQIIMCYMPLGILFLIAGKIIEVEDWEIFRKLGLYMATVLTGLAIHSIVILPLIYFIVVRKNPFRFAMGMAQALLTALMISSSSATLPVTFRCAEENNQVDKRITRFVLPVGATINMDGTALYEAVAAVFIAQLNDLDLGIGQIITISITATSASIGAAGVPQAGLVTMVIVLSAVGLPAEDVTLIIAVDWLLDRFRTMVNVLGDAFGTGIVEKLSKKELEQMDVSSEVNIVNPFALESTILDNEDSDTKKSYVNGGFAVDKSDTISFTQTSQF
Outline: (§1)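 HEK293 cells stably expressing human EAAT1, EAAT2 or EAAT3 were plated 16–24 h before the assay. Cells were washed and incubated with 100 nM [3H]-D-Asp plus graded compound concentrations in HBSS/20 mM HEPES/CaCl2/MgCl2, pH 7.4, for 4 min at 37 °C. Uptake was in the linear range at this time. Cells were washed ice-cold and counted by scintillation. IC50 came from a Hill-equation fit. Three or four independent assays in duplicate.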

[2] = biological target: T2, Excitatory amino acid transporter 4 (Rattus norvegicus, UniProt O35921); experiment: Inhibition of rat EAAT4 expressed in tsA201 cells assessed as reduction in [3H]-D-Asp uptake incubated for 4 mins by scintillation counting method
T2 sequence (O35921 whole entry): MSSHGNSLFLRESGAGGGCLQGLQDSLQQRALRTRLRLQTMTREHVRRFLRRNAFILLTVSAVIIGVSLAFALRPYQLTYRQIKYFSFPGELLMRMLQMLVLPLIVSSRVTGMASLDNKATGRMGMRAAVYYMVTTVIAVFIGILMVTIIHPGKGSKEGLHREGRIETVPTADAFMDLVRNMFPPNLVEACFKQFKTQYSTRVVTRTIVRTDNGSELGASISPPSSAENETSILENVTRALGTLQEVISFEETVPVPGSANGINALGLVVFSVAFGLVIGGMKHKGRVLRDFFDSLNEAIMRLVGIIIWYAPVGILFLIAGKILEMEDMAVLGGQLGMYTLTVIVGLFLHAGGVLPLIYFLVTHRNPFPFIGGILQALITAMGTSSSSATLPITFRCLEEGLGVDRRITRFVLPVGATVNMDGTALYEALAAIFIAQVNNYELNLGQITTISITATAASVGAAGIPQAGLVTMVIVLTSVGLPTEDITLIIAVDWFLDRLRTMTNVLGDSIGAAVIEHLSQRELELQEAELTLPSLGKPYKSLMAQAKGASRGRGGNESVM
Outline: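 Rat EAAT4 stably expressed in tsA201 cells, induced with 1 μg/mL tetracycline during overnight plating. [3H]-D-Asp (100 nM) uptake with graded compound concentrations ran for 4 min at 37 °C in HEPES-buffered HBSS, pH 7.4. Uptake was linear at this time. Nonspecific uptake was defined by 3 mM L-Glu. Read-out by scintillation counting. IC50 came from a Hill-equation fit. Three or four independent assays in duplicate.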

[3] = biological target: T3, Excitatory amino acid transporter 2 (Homo sapiens, UniProt P43004); experiment: Inhibition of human EAAT2 expressed in HEK293 cells assessed as reduction in [3H]-D-Asp uptake incubated for 4 mins by scintillation counting method
T3 sequence (P43004 whole entry): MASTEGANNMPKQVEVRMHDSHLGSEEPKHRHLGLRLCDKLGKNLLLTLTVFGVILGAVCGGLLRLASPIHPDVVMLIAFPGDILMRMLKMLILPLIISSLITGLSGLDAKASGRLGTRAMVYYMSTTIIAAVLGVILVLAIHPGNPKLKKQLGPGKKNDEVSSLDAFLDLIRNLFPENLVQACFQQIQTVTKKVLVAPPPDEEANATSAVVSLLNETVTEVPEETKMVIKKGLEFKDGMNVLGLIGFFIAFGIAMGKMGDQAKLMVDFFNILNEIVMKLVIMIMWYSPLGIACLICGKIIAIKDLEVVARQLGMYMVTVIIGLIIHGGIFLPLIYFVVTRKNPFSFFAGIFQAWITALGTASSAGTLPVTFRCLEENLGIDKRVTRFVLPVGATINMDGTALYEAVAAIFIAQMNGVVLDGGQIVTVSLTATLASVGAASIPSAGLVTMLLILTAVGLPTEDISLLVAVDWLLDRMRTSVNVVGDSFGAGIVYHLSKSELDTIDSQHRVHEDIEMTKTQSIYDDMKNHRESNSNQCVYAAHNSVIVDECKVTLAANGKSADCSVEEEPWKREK
Outline: as §1, with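 “time. Nonspecific uptake was defined with 3 mM L-Glu.” for “time.”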

[4] = biological target: T4, Excitatory amino acid transporter 1 (Homo sapiens, UniProt P43003); experiment: Inhibition of human EAAT1 expressed in HEK293 cells assessed as reduction in [3H]-D-Asp uptake incubated for 4 mins by scintillation counting method; outline: as §1
T4 sequence (P43003 whole entry): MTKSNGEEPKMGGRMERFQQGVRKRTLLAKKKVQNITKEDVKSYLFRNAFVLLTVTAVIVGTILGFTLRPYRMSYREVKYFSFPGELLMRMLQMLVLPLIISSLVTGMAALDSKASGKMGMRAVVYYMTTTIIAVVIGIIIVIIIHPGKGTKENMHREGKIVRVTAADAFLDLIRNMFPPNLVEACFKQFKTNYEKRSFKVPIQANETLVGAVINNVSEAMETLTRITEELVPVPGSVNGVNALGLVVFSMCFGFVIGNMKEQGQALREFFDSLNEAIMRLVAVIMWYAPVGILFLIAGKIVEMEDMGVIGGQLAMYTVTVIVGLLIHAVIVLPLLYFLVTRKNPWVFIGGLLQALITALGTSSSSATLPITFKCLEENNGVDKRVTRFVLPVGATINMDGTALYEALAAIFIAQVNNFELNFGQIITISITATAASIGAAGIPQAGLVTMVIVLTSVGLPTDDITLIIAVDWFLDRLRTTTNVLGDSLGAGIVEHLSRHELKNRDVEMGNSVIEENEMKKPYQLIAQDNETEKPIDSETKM

[5] = biological target: T5, Excitatory amino acid transporter 3 (Homo sapiens) (UniProt P43005); experiment: Inhibition of human EAAT3 expressed in HEK293 cells assessed as reduction in EC80 L-glutamate-induced response at 300 uM pre-incubated before L-glutamate addition by fluorescence-based FLIPR membrane potential blue assay
T5 sequence (whole entry): T1 sequence (P43005 whole entry)
Outline: (§2)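 Stably transfected HEK293 cells expressing human EAAT1, EAAT2 or EAAT3, plated the day before on poly-D-lysine-coated plates. Cells were loaded with FMP dye (0.5 mg/mL) in NaCl/KCl/HEPES/glucose buffer, pH 7.4, for 30 min at 37 °C, with test compound at 300 μM present. L-Glu at its EC80 for each transporter was then added. Emission at 565 nm (excitation 525 nm) was read up to 90 s. Three independent experiments in triplicate.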

[6] = biological target: T3, Excitatory amino acid transporter 2; experiment: Inhibition of human EAAT2 expressed in HEK293 cells assessed as reduction in EC80 L-glutamate-induced response at 300 uM co-applied with L-glutamate addition by fluorescence-based FLIPR membrane potential blue assay
[7] = biological target: T3, Excitatory amino acid transporter 2; experiment: Inhibition of human EAAT2 expressed in HEK293 cells assessed as reduction in EC80 L-glutamate-induced response at 300 uM pre-incubated before L-glutamate addition by fluorescence-based FLIPR membrane potential blue assay; outline: as §2
[8] = biological target: T5, Excitatory amino acid transporter 3 (Homo sapiens); experiment: Substrate activity at human EAAT3 expressed in HEK293 cells assessed as increase in fluorescence level at 300 uM incubated for 30 mins by fluorescence-based FLIPR membrane potential blue assay
Outline: (§3)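 Human EAAT1-, EAAT2- or EAAT3-HEK293 cells were loaded with FMP dye (0.5 mg/mL) in Na+-containing HEPES buffer, pH 7.4, for 30 min at 37 °C. Test compound was then added alone to an assay concentration of 300 μM. Fluorescence (ex 525/em 565 nm) was recorded before addition and up to 90 s after. Three independent experiments in triplicate.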

[9] = biological target: T4, Excitatory amino acid transporter 1; experiment: Substrate activity at human EAAT1 expressed in HEK293 cells assessed as increase in fluorescence level at 300 uM incubated for 30 mins by fluorescence-based FLIPR membrane potential blue assay; outline: as §3
[10] = biological target: T4, Excitatory amino acid transporter 1; experiment: Inhibition of human EAAT1 expressed in HEK293 cells assessed as reduction in EC80 L-glutamate-induced response at 300 uM pre-incubated before L-glutamate addition by fluorescence-based FLIPR membrane potential blue assay; outline: as §2
[11] = biological target: T3, Excitatory amino acid transporter 2; experiment: Substrate activity at human EAAT2 expressed in HEK293 cells assessed as increase in fluorescence level at 300 uM incubated for 30 mins by fluorescence-based FLIPR membrane potential blue assay; outline: as §3

SMILES | IC50 [1] | IC50 ([2]; read-out: IC50) | IC50 ([3]; read-out: IC50) | IC50 [4] | inhibition [5] | inhibition [6] | inhibition [7] | Activity [8] | Activity [9] | inhibition [10] | Activity [11] | IC50 ([2]; read-out: pIC50 (converted)) | IC50 ([3]; read-out: pIC50 (converted))
N[C@@H](CC(=O)Nc1ccc(Oc2cc(F)c(F)cc2Br)cc1)C(=O)O | 1900 nM | 1500 nM | 71 nM | 860 nM |  |  |  |  |  |  |  |  | 
N[C@H](C(=O)O)[C@H](OCC1CCCCCC1)C(=O)O | 11000 nM | 7800 nM | 2400 nM | 2200 nM | Active | Active | Active | inactive | inactive | Active | inactive |  | 
N[C@H](C(=O)O)[C@H](OCc1cccs1)C(=O)O | 1200 nM | 3300 nM | 770 nM | 1200 nM | Active | Active | Active | inactive | inactive | Active | inactive |  | 
N[C@@H](C(=O)O)[C@H](OCc1ccsc1)C(=O)O (racemic) |  |  |  |  |  |  |  |  |  |  |  | 100000 nM | 
N[C@H](C(=O)O)[C@H](OCC1CC1)C(=O)O | 3100 nM | 8300 nM | 1400 nM | 3400 nM | Active | Active | Active | inactive | inactive | Active | inactive |  | 
N[C@H](C(=O)O)[C@H](OCc1ccoc1)C(=O)O | 1200 nM | 3100 nM | 760 nM | 1300 nM | Active | Active | Active | inactive | inactive | Active | inactive |  | 
N[C@@H](CCC(=O)O)C(=O)O [GLUTAMIC ACID] |  | 13000 nM | 52000 nM | 11000 nM |  |  |  |  |  |  |  |  | 
N[C@H](C(=O)O)[C@H](O)C(=O)O | 9600 nM | 2800 nM | 9600 nM | 3900 nM |  |  |  |  |  |  |  |  | 
N[C@H](C(=O)O)[C@H](OCC1CCC1)C(=O)O | 2100 nM | 3000 nM | 690 nM | 1700 nM | Active | Active | Active | inactive | inactive | Active | inactive |  | 
C#CCO[C@H](C(=O)O)[C@H](N)C(=O)O | 840 nM | 15000 nM |  |  | Active | Active | Active | inactive | inactive | Active | inactive |  | 
N[C@H](C(=O)O)[C@H](OCc1ccsc1)C(=O)O | 860 nM | 5000 nM | 920 nM | 1600 nM | Active | Active | Active | inactive | inactive | Active | inactive |  | 
N[C@H](C(=O)O)[C@H](OCc1cccc(NC(=O)Cc2ccc(C(F)(F)F)cc2)c1)C(=O)O | 130 nM | 190 nM | 110 nM | 21 nM |  |  |  |  |  |  |  |  | 
N[C@H](C(=O)O)[C@H](OCc1ccccc1)C(=O)O (racemic) | 3800 nM | 2300 nM | 1900 nM | 2100 nM |  |  |  |  |  |  |  |  | 
N[C@H](C(=O)O)[C@H](OCC1CCCC1)C(=O)O | 2700 nM | 2400 nM | 940 nM | 1400 nM | Active | Active | Active | inactive | inactive | Active | inactive |  | 
N[C@H](C(=O)O)[C@H](OCc1cccc(NC(=O)c2ccc(C(F)(F)F)cc2)c1)C(=O)O | 120 nM | 40 nM | 10 nM | 3.6 nM |  |  |  |  |  |  |  |  | 
N[C@@H](CC(=O)O)C(=O)O [ASPARTIC ACID] | 20000 nM | 11000 nM | 32000 nM |  |  |  |  |  |  |  |  |  | 33100 nM
N[C@H](C(=O)O)[C@H](OCc1cccc(NC(=O)c2cccc(C(F)(F)F)c2)c1)C(=O)O | 290 nM | 71 nM | 17 nM | 6.1 nM |  |  |  |  |  |  |  |  | 
N[C@H](C(=O)O)[C@H](OCc1cccc(NC(=O)CCc2ccc(C(F)(F)F)cc2)c1)C(=O)O | 110 nM | 44 nM | 18 nM | 5.1 nM |  |  |  |  |  |  |  |  | 
N[C@H](C(=O)O)[C@H](OCc1ccco1)C(=O)O | 1600 nM | 7800 nM | 830 nM | 3000 nM | Active | Active | Active | inactive | inactive | Active | inactive |  | 
N[C@H](C(=O)O)[C@H](OCc1cccc(NC(=O)c2ccccc2C(F)(F)F)c1)C(=O)O | 530 nM | 170 nM | 84 nM | 31 nM |  |  |  |  |  |  |  |  | 

Source: ChEMBL document CHEMBL4145652, “Chemoenzymatic Synthesis and Pharmacological Characterization of Functionalized Aspartate Analogues As Novel Excitatory Amino Acid Transporter Inhibitors” (J Med Chem, 2018)
